From ChEMBL document CHEMBL1156503, “Long-acting kappa opioid antagonists disrupt receptor signaling and produce noncompetitive effects by activating c-Jun N-terminal kinase” (J Biol Chem, 2007)
The source made the active and inactive calls.

Experiments:
Mus musculus [1] = assay: Inhibition of U50488-induced analgesic activity against C57BL/6 mouse assessed as tail withdrawal latency at 10 mg/kg, ip; format: functional, organism-based; parameters: dose 10 mg/kg
In short: (§1)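 Male C57Bl/6 mice, 20–30 g. Single 10 mg/kg i.p. dose or saline. At set days, U50,488 15 mg/kg i.p. was given and tail-withdrawal latency from 52 ± 1 °C water measured 30 min later, 15 s cut-off. One-way ANOVA with Bonferroni post hoc test.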

Mus musculus [2] = assay: Inhibition of U50488-induced analgesic activity against C57BL/6 mouse assessed as tail withdrawal latency at 10 mg/kg, ip after 2 days; format: functional, organism-based; parameters: dose 10 mg/kg; in short: as §1
[3] = target: T1, c-Jun N-terminal kinase, JNK (Homo sapiens, UniProt P45983+P53779+P45984); assay: Increase of JNK phosphorylation in U50488 treated HEK293 cells expressing GFP tagged kappa opioid receptor relative to U50,488; format: cell-based
[4] = target: T1, c-Jun N-terminal kinase, JNK; assay: Increase of JNK phosphorylation in U50488 treated HEK293 cells expressing GFP tagged kappa opioid receptor; format: cell-based
In short: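 KOR-GFP HEK293 cells under G418, serum-starved 18 h, then concentration series for 1 h at 37 °C. Lysate (40 μg protein) immunoblotted for phospho-JNK, p54 and p46 summed, normalised to basal (100%). EC50 from nonlinear regression; n = 3–5 separate cultures.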

[5] = target: T1, c-Jun N-terminal kinase, JNK; assay: Increase of U50488-induced JNK phosphorylation in untransfected HEK293 cells at 50 uM after 15 mins; format: cell-based
[6] = target: T1, c-Jun N-terminal kinase, JNK; assay: Increase of JNK phosphorylation in U50488 treated untransfected HEK293 cells at 100 uM after 15 mins; format: cell-based
Mus musculus [7] = assay: Inhibition of U50488-induced analgesic activity against C57BL/6 mouse assessed as tail withdrawal latency at 10 mg/kg, ip upto 21 days; format: functional, organism-based; parameters: dose 10 mg/kg; in short: as §1
[8] = target: T1, c-Jun N-terminal kinase, JNK; assay: Increase of JNK phosphorylation in U50488 treated untransfected HEK293 cells at 10 uM after 1 hr; format: cell-based
In short: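 Untransfected HEK293 cells grown without G418, serum-starved 18 h, then ligand 10 μM for 1 h at 37 °C. Phospho-JNK immunoblot quantified as % of basal untreated control, n = 3–7.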

Mus musculus [9] = assay: Effect on U50488-induced analgesic activity in C57BL/6 mouse assessed as tail withdrawal latency at 10 mg/kg, ip; format: functional, organism-based; parameters: dose 10 mg/kg
In short: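 Male mice, 20–30 g, 8–12 weeks old, got a single ip injection in saline (control: saline). At set times from 24 h to 28 days afterward, they were challenged with U50,488 15 mg/kg ip. Tail-withdrawal latency from 52 ± 1 °C water was read 30 min later, with a 15 s cut-off. Groups were compared with saline by one-way ANOVA and Bonferroni.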

Mus musculus [10] = assay: Inhibition of U50488-induced analgesic activity against C57BL/6 mouse assessed as tail withdrawal latency at 10 mg/kg, ip for 14 days; format: functional, organism-based; parameters: dose 10 mg/kg; in short: as §1
Mus musculus [11] = assay: Increase of JNK phosphorylation in mouse striatum at 10 mg/kg, ip after 1 hr; format: organism-based; parameters: dose 10 mg/kg
In short: (§2)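 C57Bl/6 mice (wild type; KOR−/− as control) given 10 mg/kg i.p. Spinal cord and striatum dissected 60 min later and Dounce-homogenised in lysis buffer with phosphatase and protease inhibitors. Phospho-JNK immunoblot expressed as % of basal untreated control.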

[12] = target: T1, c-Jun N-terminal kinase, JNK; assay: Increase in JNK phosphorylation in pertussis toxin treated HEK293 cells expressing GFP tagged kappa opioid receptor at 10 uM after 1 hr; format: cell-based
In short: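 KOR-GFP HEK293 cells serum-starved, pretreated with pertussis toxin 200 ng/ml for 18 h at 37 °C, then ligand 10 μM for 1 h at 37 °C. Phospho-JNK p54/p46 read by infrared immunoblot with β-actin loading control. Expressed as % basal, n = 3–4; Student's t test.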

Mus musculus [13] = assay: Reversal of inhibition of U50488-induced analgesic activity against C57BL/6 mouse assessed as tail withdrawal latency at 10 mg/kg, ip after 8 days in presence of SP600125; format: functional, organism-based; parameters: dose 10 mg/kg
In short: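 Wild-type mice given SP600125 30 mg/kg i.p. (vehicle 5% […]/20% Cremophor EL/75% saline) 24 h and 30 min before 10 mg/kg i.p. test drug. Day 7–8: U50,488 25 mg/kg i.p. challenge, then tail-flick latency in 52 °C water, 15 s cut-off.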

Mus musculus [14] = assay: Increase of JNK phosphorylation in mouse spinal cord at 10 mg/kg, ip after 1 hr; format: organism-based; parameters: dose 10 mg/kg; in short: as §2
[15] = target: Kappa-type opioid receptor (Mus musculus, UniProt P33534); assay: Displacement of [3H]U69,593 from kappa opioid receptor in mouse brain tissue
Sequence of Kappa-type opioid receptor (P33534 whole entry): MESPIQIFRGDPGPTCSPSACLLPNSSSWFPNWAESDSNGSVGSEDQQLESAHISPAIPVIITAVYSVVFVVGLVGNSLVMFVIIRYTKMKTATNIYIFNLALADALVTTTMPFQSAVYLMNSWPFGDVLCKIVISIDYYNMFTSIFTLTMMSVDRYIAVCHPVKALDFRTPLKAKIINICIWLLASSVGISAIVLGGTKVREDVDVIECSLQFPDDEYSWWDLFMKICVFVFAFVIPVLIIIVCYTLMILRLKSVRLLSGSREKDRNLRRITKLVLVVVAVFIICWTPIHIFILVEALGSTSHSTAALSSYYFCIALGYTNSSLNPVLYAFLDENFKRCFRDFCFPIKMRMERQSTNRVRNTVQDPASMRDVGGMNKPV

Mus musculus [16] = assay: Inhibition of U50488-induced analgesic activity against C57BL/6 mouse assessed as tail withdrawal latency at 10 mg/kg, ip after 28 days; format: functional, organism-based; parameters: dose 10 mg/kg; in short: as §1

C=CCN1CC[C@]23c4c5ccc(O)c4O[C@H]2C(=O)CC[C@@]3(O)[C@H]1C5 was tested. Which Activity (Mus musculus [1]) did it give?
The Activity was “Active”.

And the Activity (Mus musculus [2])?
The Activity was “inactive”.

Which results are given for CO[C@@]12CC[C@@]3(C[C@@H]1[C@](C)(O)C(C)(C)C)[C@H]1Cc4ccc(O)c5c4[C@@]3(CCN1CC1CC1)[C@H]2O5?
Intrinsic activity [3]: inactive; Activity [4]: inactive

Which Activity [5] does the source give for COc1ccc(C[C@H]2NC[C@H](O)[C@H]2OC(C)=O)cc1 here?
Its Activity is “Active”.

And the Activity [6]?
Its Activity is “Active”.

With N=C(N)Nc1ccc2[nH]c3c(c2c1)C[C@@]1(O)[C@H]2Cc4ccc(O)c5c4[C@@]1(CCN2CC1CC1)[C@H]3O5 as the compound, how does the Activity (Mus musculus [7]) read?
Its Activity is “Active”.

And the Activity [8]?
The Activity was “inactive”.

With Oc1c2ccccc2c2c3c(cccc13)N=N2 as the compound, how does the Activity (Mus musculus [9]) read?
The Activity was “inactive”.

Which Intrinsic activity [3] does the source give for CC(C)C[C@H](NC(=O)[C@H](Cc1ccccc1)NC(=O)CNC(=O)CNC(=O)[C@@H](N)Cc1ccc(O)cc1)C(=O)N[C@@H](CCCNC(=N)N)C(=O)N[C@@H](CCCNC(=N)N)C(=O)N[C@@H](CCC(N)=O)C(=O)N[C@@H](Cc1ccccc1)C(=O)N[C@@H](CCCCN)C(=O)N[C@H](C(=O)N[C@H](C(=O)N[C@H](C(=O)O)[C@@H](C)O)C(C)C)C(C)C [DYNORPHIN B] here?
Its Intrinsic activity is 0.61.

And the EC50 [4]?
The EC50 was 87 nM.

CC(C)[C@@H](CN1CC[C@@](C)(c2cccc(O)c2)[C@@H](C)C1)NC(=O)[C@H]1Cc2ccc(O)cc2CN1 [JDTIC] was tested. Which Activity (Mus musculus [10]) did it give?
Its Activity is “Active”.

What about the Intrinsic activity [3] of the same compound?
The Intrinsic activity was 0.57.

What about the EC50 [4] of the same compound?
Its EC50 is 5 nM.

And the Activity [8]?
The Activity was “inactive”.

Oc1ccc2c3c1O[C@H]1c4[nH]c5c(c4C[C@@]4(O)[C@@H](C2)N(CC2CC2)CC[C@]314)C[C@@]1(O)[C@H]2Cc3ccc(O)c4c3[C@@]1(CCN2CC1CC1)[C@H]5O4 [NORBINALTORPHIMINE] was tested. Which Activity (Mus musculus [11]) did it give?
Its Activity is “Active”.

And the Activity [12]?
The Activity was “inactive”.

And the Intrinsic activity [3]?
The Intrinsic activity was 0.84.

What about the Activity (Mus musculus [13]) of the same compound?
Its Activity is “Active”.

And the Activity (Mus musculus [7])?
The Activity was “Active”.

And the EC50 [4]?
Its EC50 is 158 nM.

And the Activity [8]?
The Activity was “inactive”.

What about the Activity (Mus musculus [14]) of the same compound?
The Activity was “Active”.

What about the Kd [15] of the same compound?
The Kd was 1.65 nM.

What about the Activity (Mus musculus [16]) of the same compound?
The Activity was “inactive”.
